2 compounds from ChEMBL document CHEMBL2331355, “Synthesis, structure activity relationship and mode of action of 3-substitutedphenyl-1-(2,2,8,8-tetramethyl-3,4,9,10-tetrahydro-2H,8H-pyrano[2,3-f]chromen-6-yl)-propenones as novel anticancer agents in human leukaemia HL-60 cells” (Eur J Med Chem, 2013) can be followed below.

What is called pIC50 is the negative decadic logarithm of the IC50, by convention in mol/L. Read a low pIC50 as a high IC50.

Test [1] concerns HL-60. Put plainly: Cell cycle arrest in human HL60 cells assessed as G2/M phase cells at 15 uM after 24 hrs by PI staining-based flow cytometric analysis (reference value: 3%). In kind it is functional. On the technique in general: In flow cytometry, cells or beads pass a laser one at a time.
Test [2] has as its system HL-60. Put plainly: Cell cycle arrest in human HL60 cells assessed as G2/M phase cells at 10 uM after 24 hrs by PI staining-based flow cytometric analysis (reference value: 3%). In kind it is functional.
Test [3] relates to HL-60. Nature of the test: Cell cycle arrest in human HL60 cells assessed as S phase cells at 20 uM after 24 hrs by PI staining-based flow cytometric analysis (reference value: 49%). In kind it is functional.
The subject of test [4] is HL-60. Nature of the test: Cell cycle arrest in human HL60 cells assessed as S phase cells at 15 uM after 24 hrs by PI staining-based flow cytometric analysis (reference value: 49%). In kind it is functional.
For test [5], the system named is HL-60. Put plainly: Cell cycle arrest in human HL60 cells assessed as accumulation of G0/G1 phase cells at 20 uM after 24 hrs by PI staining-based flow cytometric analysis (reference value: 48%). In kind it is functional.
The test system of test [6] is HL-60. Nature of the test: Induction of apoptosis in human HL60 cells at 5 uM after 24 hrs by PI-staining based flow cytometric analysis (reference value: 0.7 %). In kind it is functional.
Test [7] has as its system HL-60. Nature of the test: Cell cycle arrest in human HL60 cells assessed as accumulation of G0/G1 phase cells after 24 hrs by PI staining-based flow cytometric analysis. In kind it is functional.
Test [8] relates to HL-60. Nature of the test: Cytotoxicity against human HL60 cells after 48 hrs by MTT assay. In kind it is functional, cell-based. The conditions noted are these: HL-60, 48 h. The method in brief:
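MTT assay in 96-well plates, 48 h exposure across 1–100 µM. OD read at 570 nm against a 620 nm reference. Untreated control OD taken as 100% viability. IC50 derived from the concentration–response curves. Mean ± SD, n = 8 wells, from three independent experiments.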
(In general: Tetrazolium assays rely on reduction of a dye to a coloured formazan, in cell work by metabolically active cells.)

Test [9] relates to HL-60. Nature of the test: Growth inhibition of human HL60 cells at 30 uM after 48 hrs by MTT assay. In kind it is functional, cell-based. A digest of the protocol: (§1)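 Single-concentration MTT screen at 50 µM over 48 h in 96-well plates. Compounds giving >50% inhibition were rescreened at 30 µM. OD read at 570 nm, reference 620 nm. Result expressed as % growth inhibition versus untreated control. Mitomycin C, adriamycin or 5-fluorouracil used as positive controls. Mean ± SD of three independent experiments.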

In another test the test system is Caco-2. Put plainly: Growth inhibition of human Caco2 cells at 50 uM after 48 hrs by MTT assay. In kind it is functional. The conditions noted are these: Caco-2, 48 h, read-out: GI. The method in brief:
as §1

In another test the test system is MIA PaCa-2. Nature of the test: Growth inhibition of human MIAPaCa2 cells at 50 uM after 48 hrs by MTT assay. In kind it is functional. The note with it: MIA PaCa-2, 48 h, read-out: GI. The method in brief:
as §1

The test system of another test is ASPC1. Put plainly: Growth inhibition of human AsPC1 cells at 50 uM after 48 hrs by MTT assay. The note with it: ASPC1, 48 h, read-out: GI. In kind it is functional. The method in brief: as §1

pIC50: −log10 of the molar value. Activity calls are given as the source filed them. The calls are words filed in the database; no cut-off is given here.

In the case of `CC1(C)CCc2cc(C(=O)/C=C/c3cccc([N+](=O)[O-])c3)c3c(c2O1)CCC(C)(C)O3`, the Activity in the test on HL-60 [1] came out at 4%; with HL-60 [2], 4%; in the test with HL-60 [3], 11%; in the test with HL-60 [4], 25%; in the test with HL-60 [5], 86%; with HL-60 [6], 3%. Moreover, the Activity result in the test on HL-60 [7] was “Dose-dependent effect”. In the test on HL-60 [8], this compound showed a pIC50 of 4.96. Also, the “growth inhibition (GI)” value with HL-60 [9] is “Active”. In addition, the figures for the inhibition of growth at 50 µM in the test on Caco-2, with MIA PaCa-2 and with ASPC1 were 93%, 80% and 48%, respectively.

With `CC1(C)CCc2cc(C(=O)/C=C/c3ccc([N+](=O)[O-])cc3)c3c(c2O1)CCC(C)(C)O3`, the Activity with HL-60 [1] worked out at 4%; in the test with HL-60 [2], 4%; in the test with HL-60 [3], 37%; in the test on HL-60 [4] it was 43%; with HL-60 [5] it was 59%; in the test with HL-60 [6], 3%. Further, the Activity result with HL-60 [7] is “Dose-dependent effect”. Moreover, the negative logarithm of the IC50 (pIC50) in the test with HL-60 [8] is 4.82. Besides, in the test on HL-60 [9], the “growth inhibition (GI)” value was “Active”. The results for the inhibition of growth at 50 µM in the test on Caco-2, in the test on MIA PaCa-2 and in the test with ASPC1 were 73%, 74% and 27%, respectively.
